The structures appear in SMILES notation.

These results are taken from ChEMBL document CHEMBL4513216, “Probing the Open Global Health Chemical Diversity Library for Multistage-Active Starting Points for Next-Generation Antimalarials” (ACS Infect Dis, 2020).

The nature of this series: Toxicity liver stage against HepG2, at 10uM. The note with it: human, HepG2-A16-CD81EGFP cells; read-out: INHIBITION
In kind it is cell-based. Set-up: test concentration 10 uM, cell line HepG2-A16-CD81EGFP. The method in brief:
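Uninfected HepG2-A16-CD81EGFP cells, 3 × 10^3 per well, 1536-well, plated on prespotted compound at 10 μM final, parasite-free screening media added to match infected plates; puromycin 10 μM positive, DMSO 0.5% negative; run in parallel with 48 h PbLuc assay at 37 °C, 5% CO2; viability by CellTiter-Glo luminescence, normalized to controls.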
Consider `O=C(NC[C@H]1C[C@@H]2CCN1C[C@@H]2CN1CCCCC1)Nc1ccsc1`, for which the cytotoxicity at 10 µM is -1.31%. Then `C=C(C)Cn1c(=O)nc(N)c2c(-c3ccc(OC)cc3)csc21`, with -26%; and `O=C(CCc1ccc(-n2cnnn2)cc1)Nc1ccncc1`, with -11.2%; and `O=C(NC1CC(=O)N(C2CC2)C1)c1ccc(Cl)s1` (stereo not given), with 9.05%. As for `CN(C)CC1CSCCCN1C(=O)c1ccc(-c2ccccc2)cc1` (stereo not given), the cytotoxicity at 10 µM stood at 4.54%. With `CCN1C(=O)CC(c2ccccc2)C12CCN(c1ncc(C)cn1)CC2` (stereo not given), the cytotoxicity at 10 µM was -2.6%. The value for `CC(=O)NCC(=O)N1CCc2nc(C)nc(C)c2CC1` was -12%; that for `Cc1nccc([C@H]2C[C@@H]3CCN(S(C)(=O)=O)C[C@H]3O2)n1` was -0.522%; that for `CC(C)NC(=O)c1ccc2c(c1)nc1n2CCN(Cc2ccccc2)C1` was 6.61%. With `CCn1c(O)c(C(C)=O)c2cc(C)ccc21`, the cytotoxicity at 10 µM was -8.24%. Then `O=C(C1CC1)N1CC[C@H](O)[C@@H]1Cc1ccccc1`, with 1.93%. On to `O=C(c1ccnn1COc1ccc(Cl)cc1)N1CCSCC1`, for which the cytotoxicity at 10 µM is -4.56%. Regarding `CN1C[C@@H](C(=O)NC(C)(C)C)[C@@]2(COc3ccc(F)cc3C2=O)C1`, the cytotoxicity at 10 µM came to 1.5%. `Cc1ccccc1C(=O)N1C[C@@H](O)[C@H](N2CCOCC2)C1`: the cytotoxicity at 10 µM is 9.3%. Take `CN1CCC(c2cnc(NCc3nccn3C)cn2)CC1`: the cytotoxicity at 10 µM is -5.91%. Take `COc1cccc(N2CCN(C(=O)c3ccc(=O)n(C)c3)CC2)c1`: the cytotoxicity at 10 µM is -7.81%. Consider `COc1ccccc1CC(C)CC(=O)NC(C)C` (stereo not given), for which the cytotoxicity at 10 µM was found to be 6.16%.

Regarding `COc1cccc2c1N(CC(=O)Nc1ccc(Cl)cn1)CCC2`, the cytotoxicity at 10 µM was determined as 64.9%. As to `CN(C)c1cccc(C(=O)Nc2cnn(Cc3ccncc3)c2)c1`, the cytotoxicity at 10 µM is -9.19%. For the molecule `CCC(CNC(=O)c1ccc(C(N)=O)cc1)Oc1cccc(F)c1` (stereo not given), the cytotoxicity at 10 µM is -39.5%.

Take `O=C(NCc1nc(C2CC2)no1)N1CCOC(c2ccccc2)C1` (stereo not given): the cytotoxicity at 10 µM was -45.2%. As for `O=S(=O)(c1ccc(F)cc1F)N1CCCCC1c1nnc2n1CCCC2` (stereo not given), the cytotoxicity at 10 µM worked out at 2.22%. With `Cc1cnn(CC2CCCCN2CC(=O)Nc2cccnc2)c1` (stereo not given), the cytotoxicity at 10 µM was 3.5%. For `CC(C)NC(=O)CN(C)C1CCN(c2cnc3ccccc3n2)CC1`, the cytotoxicity at 10 µM was -6.14%. On to `COCC(C)(CCO)NC(=O)Nc1cccc(F)c1C` (stereo not given), for which the cytotoxicity at 10 µM turned out to be 7.94%. Turning to `CN(Cc1ccccn1)C(=O)c1ccc2c(c1O)OC(C)(C)C2`, the cytotoxicity at 10 µM is -11.8%. With `Cc1noc(C)c1C(C)C(=O)N1CCCN(C)c2ccc(Cl)cc21` (stereo not given), the cytotoxicity at 10 µM came out at 3.89%. For `COc1cccc(CC(=O)NC2CCCc3cn[nH]c32)c1` (stereo not given), the cytotoxicity at 10 µM was determined as 12.5%.

Consider `Cc1cnc2c(c1)N(C(=O)c1ccc(=O)n(C)c1)CCO2`, for which the cytotoxicity at 10 µM is 0.965%. Then `COc1ccc(-n2cnnc2SCCC#N)cn1`, with 22.2%; and `CN1CCN(Cc2ccccc2CNC(=O)c2ccc(Br)cc2)CC1`, with 4.44%. The value for `CN(C)CC(=O)N1CCc2sc(C(=O)N3CCN(C)CC3)cc21` was -104%; that for `CCN(C(=O)c1ccc2nnc(C3CCN(S(C)(=O)=O)C3)n2c1)C(C)C` (stereo not given) was -110%; that for `Cn1ccc(C(=O)NC2CCC23CCN(C(=O)c2ccccn2)CC3)c1` (stereo not given) was -71.7%. The value for `COCCO[C@@H]1CCN(C(=O)c2ccc[nH]2)[C@H]1Cc1cnn(C)c1` was -71.7%. For the molecule `CC(C)c1cc(NC(CO)CO)n2nccc2n1`, the cytotoxicity at 10 µM is 6.33%. With `CNC(=O)c1cn2cc(-c3ccccc3Cl)n(CC3CC3)c(=O)c2n1`, the cytotoxicity at 10 µM is 0.562%. For `Cc1nn(C)c2nc(N3CCCCC3c3cccnc3)sc12` (stereo not given), the cytotoxicity at 10 µM was -6.9%. As for `O=C(CN1C(=O)CCNC1=O)N1CCC(c2ccc(F)cc2)C1` (stereo not given), the cytotoxicity at 10 µM was found to be 4.3%. Consider `N#Cc1ccccc1CN1CCCC(c2nccn2CC2CC2)C1` (stereo not given), for which the cytotoxicity at 10 µM came out at 2.84%. In the case of `Nc1ccncc1-n1cc(CCO)cn1`, the cytotoxicity at 10 µM turned out to be 0.769%. Regarding `CSCc1nc(CCNC(=O)c2cnn(C(C)C)c2)cs1`, the cytotoxicity at 10 µM was -7.91%. With `COc1ccc(F)c(CN2CCCC(O)(CNCc3ncc[nH]3)C2=O)c1` (stereo not given), the cytotoxicity at 10 µM was found to be 5.87%. Take `CCC[C@H]1CN(Cc2ccc(N(C)C)nc2)C[C@@H]1NC(=O)CSC`: the cytotoxicity at 10 µM came to 7.78%. The value for `COc1ccccc1N1CCN(CC[C@H](O)c2ccccc2)CC1=O` was -0.081%; that for `O=C(NC1CCCN(CCCc2ccccc2)C1)C1=CCCCC1` (stereo not given) was -0.739%. With `Cc1ncsc1C(=O)N1CCn2nc(CN3CCSCC3)cc2C1`, the cytotoxicity at 10 µM was -51%. With `Fc1ccc(Cn2ncc3c2CN(c2noc(C4CC4)n2)C3)cc1`, the cytotoxicity at 10 µM is -2.76%.

As for `Cc1nc(C(=O)N2CCN(c3ncccn3)[C@@H]3CS(=O)(=O)C[C@@H]32)cs1`, the cytotoxicity at 10 µM was found to be 6.12%.

`Cc1nc[nH]c1C(=O)N1CC[C@@H](NC(=O)c2ccccn2)[C@H](O)C1`: the cytotoxicity at 10 µM is 4.61%.

As to `O=C1N(Cc2ccc(F)cc2)CCCC12CCN(C1CCSCC1)C2` (stereo not given), the cytotoxicity at 10 µM is 1.77%. In the case of `O=C(CCc1cc2n(n1)CCCN(C(=O)[C@H]1CCCO1)C2)NC1CC1`, the cytotoxicity at 10 µM is 4.78%. Then `CCc1ncc2c(n1)CN(C(=O)CCCc1ccc(OC)cc1)C2`, with -7.32%. On to `Cc1c(C(=O)NCCC2CN(C)CCO2)n(C)c2c(C)cccc12` (stereo not given), for which the cytotoxicity at 10 µM was -3.83%. For `CCOc1ccc(CN2CCNC(C(=O)NC3CC3)C2)cc1CO` (stereo not given), the cytotoxicity at 10 µM came to 2.95%. For the molecule `CN1CCc2[nH]cnc2C12CCN(Cc1ccc3nsnc3c1)CC2`, the cytotoxicity at 10 µM turned out to be 5.05%.

On to `Cc1ccccc1-n1c(C)cc(=O)[nH]c1=O`, for which the cytotoxicity at 10 µM was -2.4%.

With `CC(C)(C)c1cc2ncn(CCCN3CCCCC3CO)c(=O)c2s1` (stereo not given), the cytotoxicity at 10 µM was -5.39%. In the case of `COc1cccc2c1OCC(CNC(=O)CSc1nc(N)n[nH]1)C2` (stereo not given), the cytotoxicity at 10 µM is 0.712%. Regarding `Cc1nc(C)n(C2CCCN(C(=O)CCOc3cccc(F)c3)C2)n1` (stereo not given), the cytotoxicity at 10 µM is -1.79%.

Consider `CCN1N=C(C(=O)N2CCCC(c3nc(C)cs3)C2)CCC1=O` (stereo not given), for which the cytotoxicity at 10 µM is -3.12%. Then `CCn1cnnc1C1CCN(C(=O)c2cc(F)ccc2OC)CC1`, with -3.35%; and `CC(C)Oc1ccc(Cl)c(C(=O)N2CCN(CCO)CC2)n1`, with -3.82%. As for `CCn1cc(CN2CCCN(C(=O)CCc3ccccc3)CC2)cn1`, the cytotoxicity at 10 µM was -7.9%. Regarding `O=C(c1ccc2[nH]nnc2c1)N1CCC(Nc2cccnn2)CC1`, the cytotoxicity at 10 µM is -1.49%. Consider `O=C1COc2ccc(C(=O)NS(=O)(=O)c3cc(F)ccc3F)cc2N1`, for which the cytotoxicity at 10 µM was -4.92%. Regarding `COc1ccccc1OCCC(=O)N1CCCC1Cn1cccn1` (stereo not given), the cytotoxicity at 10 µM was -5.19%. The value for `COc1ccc(C(=O)N(Cc2cnn(C)c2)C(C)C)cc1OC(F)F` was -5.17%. On to `CCOc1cc(C(=O)N2CCCC(c3noc(C)n3)C2)ccc1OC` (stereo not given), for which the cytotoxicity at 10 µM is -3.33%. Take `O=C1NCCN1C1CCCN(Cc2coc(-c3cccs3)n2)C1` (stereo not given): the cytotoxicity at 10 µM was -4.39%.

For `Cc1ccc(-n2nnc(C(=O)NCC3(CO)CC3)c2C2CC2)cc1`, the cytotoxicity at 10 µM was -4.43%. Take `Cc1cccc(NC(=O)C2CSCN2C(=O)c2cnccn2)c1C` (stereo not given): the cytotoxicity at 10 µM is -0.691%.

For the molecule `CN(Cc1csc(-c2cnn(C)c2)n1)CC1CCN(CCO)CC1`, the cytotoxicity at 10 µM amounted to 7.77%. Take `Cn1cnc2c1CCN(Cc1csc(C3CCCCC3)n1)C2`: the cytotoxicity at 10 µM was -3.36%. In the case of `Cc1ccc(OCC(O)CN2CCC(Cn3cc(C)cn3)CC2)cc1` (stereo not given), the cytotoxicity at 10 µM was -3.17%. On to `CC(OCc1ccccc1)C(=O)NCc1ccc(N(C)C)cc1` (stereo not given), for which the cytotoxicity at 10 µM was -12%.

Regarding `CCc1nnc2n1CCN(C(=O)c1cc3cc(F)ccc3[nH]1)C2`, the cytotoxicity at 10 µM was -9.52%.

As for `Cc1ccc(NC(=O)C2CSCN2C(=O)c2cnccn2)c(C)c1` (stereo not given), the cytotoxicity at 10 µM is -8.6%. In the case of `CN1CCCC1CNC(=O)CCCOCc1ccccc1` (stereo not given), the cytotoxicity at 10 µM is -5.59%. In the case of `COc1c(CNC(c2ccc(F)cc2)C(C)(C)C)c(C)nn1C` (stereo not given), the cytotoxicity at 10 µM stood at 0.0161%. `CCN(Cc1ccc2c(c1)OCO2)C(=O)CCc1c(C)nc(C)[nH]c1=O`: the cytotoxicity at 10 µM was -4.61%. Consider `Cc1cc2n(n1)CC(CNCc1ccc(-n3cccn3)nc1)CN2` (stereo not given), for which the cytotoxicity at 10 µM was -10.5%. The value for `CCc1nc(CN2CCCN(C(=O)c3cn[nH]c3CC)CC2)cs1` was -7.21%.

As to `CN(C)Cc1cnc(C2CCN(C(=O)c3ccccc3F)C2)[nH]1` (stereo not given), the cytotoxicity at 10 µM stood at 0.578%. As for `O=C(CN(C1=NCCCC1)c1ccccc1)c1ccc2c(c1)OCCO2`, the cytotoxicity at 10 µM amounted to 8.9%. Then `NCC1[C@H]2CN(CCc3ccccc3)C[C@@H]12` (stereo not given in full), with 5.22%; and `COc1ccc(CN2CC[C@@H](O)[C@@H]2Cc2cnn(C)c2)cc1`, with -68.3%. Consider `c1cnc(N2CC3(CCN(C4CCOCC4)CC3)c3ccccc32)nc1`, for which the cytotoxicity at 10 µM is -6.32%. Regarding `O=C([C@@H]1C[C@@H]2CCN(Cc3ccc4c(c3)OCO4)C[C@@H]2O1)N1CCCC1`, the cytotoxicity at 10 µM was -2.46%.

On to `CN(C)CCOCC1CN(Cc2ccc(F)cc2)Cc2nnn(C)c21` (stereo not given), for which the cytotoxicity at 10 µM was 4.59%. Turning to `Cn1cnc2c1C(COCC1CCOCC1)CN(c1ncccn1)C2` (stereo not given), the cytotoxicity at 10 µM was -74.1%.

As for `Cc1cc(C(=O)N2CCCC3(COCCN(c4ncccn4)C3)C2)[nH]n1` (stereo not given), the cytotoxicity at 10 µM is -3.58%. The value for `Cn1cc(CN2C[C@@H]3COC[C@]3(COCC3CC3)C2)cn1` was -112%. Then `COc1cccc(-c2cc(C3=NC(=CN4CCN(C)CC4)NO3)[nH]n2)c1`, with -7.54%; and `CC(C)(C)c1cc(CN2C[C@H]3CC[C@@H](C2)N(Cc2ccccn2)C3)n[nH]1`, with 0.541%.
